From ChEMBL document CHEMBL1795208 (J Med Chem, 2011)

What was measured:
Format in all cases: functional, cell-based
SK-MEL-28 = assay: Antiproliferative activity against human SK-MEL-28 cells after 72 hrs by MTS/PMS assay; conditions: SK-MEL-28, 72 h
Summary of the method: (§1)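 Cells kept in Advanced DMEM/F12 (1:1) with non-essential amino acids, 2 mM L-glutamine, penicillin, streptomycin and 10% FBS at 37 °C, 5% CO2. Seeded at 2000/well, attached overnight. Compound added in DMSO across a concentration range (1% DMSO final) for 72 h. Viable cells read by MTS/PMS and normalized to 1% DMSO controls (100%). IC50 taken from separate triplicate experiments.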

B16-F10 = assay: Antiproliferative activity against mouse B16F10 cells after 72 hrs by MTS/PMS assay; conditions: B16-F10, 72 h; summary of the method: as §1
SK-BR-3 = assay: Antiproliferative activity against human SKBR3 cells expressing HER2 after 72 hrs by MTS/PMS assay; conditions: SK-BR-3, 72 h; summary of the method: as §1
[1] = Antiproliferative activity against human androgen-independent PC3MM2 cells after 72 hrs by MTS/PMS assay; conditions: PC3MM2, 72 h; summary of the method: as §1
MCF7 = assay: Antiproliferative activity against human MCF7 cells expressing estrogen receptor after 72 hrs by MTS/PMS assay; conditions: MCF7, 72 h; summary of the method: as §1
[2] = Antiproliferative activity against human MDA1986 cells after 72 hrs by MTS/PMS assay; conditions: MDA1986, 72 h; summary of the method: as §1
[3] = Antiproliferative activity against human JMAR cells after 72 hrs by MTS/PMS assay; summary of the method: as §1
[4] = Antiproliferative activity against human androgen-dependent LNCaP-LN3 cells after 72 hrs by MTS/PMS assay; conditions: LNCaP-LN3, 72 h; summary of the method: as §1

SMILES | IC50 (SK-MEL-28) [µM] | IC50 (B16-F10) [µM] | IC50 (SK-BR-3) [µM] | IC50 [1] [µM] | IC50 (MCF7) [µM] | IC50 [2] [µM] | IC50 [3] [µM] | IC50 [4] [µM]
COc1cccc(-c2cc(C(=O)Nc3cc4ccc(OC5CCN(C)CC5)c(OC)c4oc3=O)ccc2OC)c1 | 6.14 | 0.41 | 0.97 | 3.71 | 1.39 | 13.1 | 13.1 | 4.75
COc1cccc(-c2cc(C(=O)Nc3cc4cc(OC)c(OC5CN(C)C[C@@H](O)[C@H]5O)c(C)c4oc3=O)ccc2OC)c1 (stereo partly specified) | 5.73 | 2.81 | 2.77 | 4.17 | 2.01 | 12.8 | 24.5 | 4.69
COc1cccc(-c2cc(C(=O)Nc3cc4ccc(OC5CC(C)C[C@@H](O)[C@H]5O)c(C)c4oc3=O)ccc2OC)c1 (stereo partly specified) | 11.4 | 2.5 | > 100 | 4.09 | > 100 | 6.74 | 2.73 | 1.14
COc1cccc(-c2cc(C(=O)Nc3cc4cc(OC)c(OC5CCCN(C)C5)c(C)c4oc3=O)ccc2OC)c1 (stereo unspecified) | 5.86 | 2.67 | 1.49 | 6.86 | 1.41 | 13.2 | 19.1 | 10.5
CNCCOc1ccc2cc(NC(=O)c3ccc(OC)c(-c4cccc(OC)c4)c3)c(=O)oc2c1C | 25.6 | 37.4 | 5.36 | 14 | 9.8 | 21.9 | 35.1 | > 100
COc1cccc(-c2cc(C(=O)Nc3cc4ccc(OC5C=CCNC5)c(OC)c4oc3=O)ccc2OC)c1 (stereo unspecified) | 5.49 | 3.41 | 3.07 | 4.88 | 1.43 | 5.97 | 6.71 | 6.45
COc1cccc(-c2cc(C(=O)Nc3cc4ccc(OC5CNC[C@@H](O)[C@H]5O)c(C)c4oc3=O)ccc2OC)c1 (stereo partly specified) | 6.14 | 2.8 | 2.91 | 6.33 | 2.07 | 5.6 | 5.89 | 4.9
COc1cccc(-c2cc(C(=O)Nc3cc4ccc(OC(C)=O)c(C)c4oc3=O)ccc2OC)c1 | 2.14 | 2.3 | 0.98 | 2.85 | 1.4 | 1.67 | 12.6 | 1.5
COc1cccc(-c2cc(C(=O)Nc3cc4ccc(OC5CNC[C@@H](O)[C@H]5O)c(OC)c4oc3=O)ccc2OC)c1 (stereo partly specified) | 11.4 | 11.8 | 8.98 | 14.4 | 10.2 | 21.7 | 11.6 | 12.2
COc1cc2cc(NC(=O)c3cc4ccccc4[nH]3)c(=O)oc2c(C)c1OC1CCN(C)CC1 | 1.47 | 1.19 | 0.11 | 0.87 | 0.52 | 1.42 | 1.24 | 1.47
COc1cccc(-c2cc(C(=O)Nc3cc4ccc(OC5CCC[C@@H](O)[C@H]5O)c(C)c4oc3=O)ccc2OC)c1 (stereo partly specified) | 2.94 | 14.1 | > 100 | 4.04 | > 100 | 17.9 | 13.9 | 1.58
COc1cccc(-c2cc(C(=O)Nc3cc4ccc(OC5CCNCC5)c(OC)c4oc3=O)ccc2OC)c1 | 16.4 | 2.14 | 1.79 | 8.47 | 3.23 | 10.9 | 12.6 | 10.8
COc1cccc(-c2cc(C(=O)Nc3cc4ccc(O[C@H]5OCC[C@@H](O)[C@H]5O)c(C)c4oc3=O)ccc2OC)c1 | 15.8 | 8.56 | 6.71 | 12.9 | 42.6 | 3.7 | 6.14 | 1.2
COc1cccc(-c2cc(C(=O)Nc3cc4ccc(OC5CCCN(C(C)=O)C5)c(C)c4oc3=O)ccc2OC)c1 (stereo unspecified) | 20.9 | 12.4 | > 50 | 3.42 | > 50 | 22.4 | 15.1 | 1.23
COc1cccc(-c2cc(C(=O)Nc3cc4ccc(OC5CCCN(C)C5)c(OC)c4oc3=O)ccc2OC)c1 (stereo unspecified) | 7.14 | 1.51 | 1.4 | 2.16 | 1.38 | 11.4 | 7.5 | 1.78
COc1cccc(-c2cc(C(=O)Nc3cc4ccc(OC5C=CCN(C)C5)c(OC)c4oc3=O)ccc2OC)c1 (stereo unspecified) | 1.48 | 6.47 | 3.42 | 0.98 | 1.65 | 2.36 | 1.94 | 0.36
COc1cccc(-c2cc(C(=O)Nc3cc4ccc(OC5CCCNC5)c(OC)c4oc3=O)ccc2OC)c1 (stereo unspecified) | 14.7 | 0.64 | 2.61 | 10.4 | 3.29 | 12.8 | 12.7 | 12.7
COc1cccc(-c2cc(C(=O)Nc3cc4cc(OC)c(O)c(C)c4oc3=O)ccc2OC)c1 | 12.4 | 5.77 | 3.23 | 11.2 | 11.7 | 6.7 | 24.6 | 15.8
COc1cccc(-c2cc(C(=O)Nc3cc4cc(OC)c(OC5CCN(C)CC5)c(C)c4oc3=O)ccc2OC)c1 | 3.74 | 36.7 | 1.19 | 2.84 | 1.79 | 1.54 | 1.84 | 4.17
COc1cccc(-c2cc(C(=O)Nc3cc4ccc(O[C@@H]5OCCC[C@H]5O)c(C)c4oc3=O)ccc2OC)c1 | 1.47 | 1.01 | > 100 | 10.1 | > 100 | 0.81 | 16.1 | 3.75
COc1cccc(-c2cc(C(=O)Nc3cc4ccc(O[C@@H]5C[C@H](O)CO5)c(C)c4oc3=O)ccc2OC)c1 | 12.4 | 9.37 | > 100 | 26.8 | > 100 | 18.8 | 6.19 | 4.96
COc1cccc(-c2cc(C(=O)Nc3cc4ccc(OC5CN(C)C[C@@H](O)[C@H]5O)c(OC)c4oc3=O)ccc2OC)c1 (stereo partly specified) | 5.9 | 6.58 | 6.64 | 3.52 | 11 | 5.9 | 6.7 | 1.5
